CAL PDZ FP-1 = inhibitors of human CAL PDZ peptide binding; Q9HD26; purified CAL PDZ, TMR-peptide fluorescence polarization, 1 h; inhibition, % at 24.9 µM; actives 0.92% (n = 300,000); AID 602252;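 active = mean inhibition of at least 30% with at least half of replicates also reaching 30%; inconclusive = no clear call, values can overlap the other calls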;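 note: 0% = DMSO neutral control and 100% = excess unlabeled competitor peptide PRC23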
C2C12 statin = protects C2C12 myotubes from simvastatin toxicity; rescue of ATP level, % at 7.49 µM; ATP luminescence, 48 h; scaled: DMSO 0, geranylgeraniol control 100; actives 0.78% (n = 330,000);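 active = mean ATP rescue above about 67%, or every replicate alone reaching that limit, limit read from the data, passing the limit was not always enough; inconclusive = no clear call, values can overlap the other calls; inactive = mean under the limit and some replicate under it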;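 note: myotubes were challenged with 10 µM simvastatin during compound exposure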
CDK5 p35 inh = blocks human CDK5/p35 kinase activity. Q00535+Q15078. Recombinant CDK5/p35, ADP-Glo luminescence, 60 min. inhibition, % at 10 µM. actives 0.01% (n = 330,000);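 active = highest replicate inhibition of at least 50% and at least 75% of replicates reaching 50%; inconclusive = only one of the two criteria met; inactive = both criteria failed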;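 note: plate controls were DMSO neutral control for no effect and GW8510 at 10 µM for full effect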
S100A4 inh HTS = blocks human S100A4 binding to myosin IIA peptide. P26447. S100A4/TAMRA-MyoIIA peptide fluorescence polarization. inhibition, % at 10.7 µM. actives 0.14% (n = 360,000);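 active = mean inhibition of at least 70% across replicates, with every replicate also reaching that level; inconclusive = mean inhibition reaches 70% but some replicates fall short; inactive = mean inhibition below 70%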
Target sequence (P26447 whole entry, looked up): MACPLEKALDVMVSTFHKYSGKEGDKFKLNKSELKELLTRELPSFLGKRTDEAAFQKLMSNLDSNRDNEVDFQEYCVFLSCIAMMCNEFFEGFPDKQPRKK
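Test system: S100A4 monomer protein. Medium: HEPES buffer with Ca2+, pH 7.2. Reagent: fluorescent myosin IIA peptide, 5 nM. Compound dosing: single-point compound testing. Timing: 5 min between mix addition and reading. Benchmarks: DMSO neutral and TFP positive wells.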
CAL PDZ FP-2 = blocks peptide binding to human CAL PDZ domain. Q9HD26. purified CAL PDZ, TMR-peptide fluorescence polarization, 1 h. inhibition, % at 20 µM. actives 0.02% (n = 330,000);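 active = highest replicate inhibition of at least 40%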;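 note: plate controls were DMSO neutral control wells for no effect and unlabeled competitor peptide control wells for full effect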
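material = purified tagged CAL PDZ domain construct (CerCALP) | buffer or medium = sodium phosphate/NaCl buffer pH 7.4 with TCEP, IgG, Thesit | reagent = TMR-labelled reporter peptide T*-PRC34 bound in PDZ groove | incubation = 1 h room-temperature incubation prior to read | measured by = fluorescence polarization (mP) | evaluation = percent inhibition from loss of millipolarization | control set = unlabelled peptide and DMSO controls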
dFosB act-1 = activators of mouse delta FosB homodimer; AID 493131; P13346; activation, % at 25 µM; purified delta FosB, TAMRA-CDK5 oligo fluorescence polarization; percent of positive-control signal above neutral wells; actives 0.99% (n = 340,000);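 active = mean activation above about 17%, with every replicate also reaching it, limit read from the data, passing the limit was not always enough; inconclusive = only one of the two conditions met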
Target sequence (P13346 whole entry, looked up): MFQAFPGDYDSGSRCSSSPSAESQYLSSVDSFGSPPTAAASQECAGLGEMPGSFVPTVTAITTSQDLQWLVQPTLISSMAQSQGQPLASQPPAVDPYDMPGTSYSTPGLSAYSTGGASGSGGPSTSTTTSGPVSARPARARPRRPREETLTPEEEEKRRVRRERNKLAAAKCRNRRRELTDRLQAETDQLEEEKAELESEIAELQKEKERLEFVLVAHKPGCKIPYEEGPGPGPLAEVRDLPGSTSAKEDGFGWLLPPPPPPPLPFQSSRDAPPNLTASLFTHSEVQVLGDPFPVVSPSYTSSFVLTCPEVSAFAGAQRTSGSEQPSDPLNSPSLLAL
dFosB act-2 = enhances mouse delta FosB homodimer binding to DNA; purified delta FosB, TAMRA-CDK5 oligo fluorescence polarization; normalised: neutral wells 0, positive control 100; activation, % at 24.9 µM; shares compounds with dFosB act-1; AID 588690; 2,400 tested, under 10 active;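 active = highest replicate activation at or above 34% and every replicate reaching that threshold; inconclusive = meets only one of the two criteria; inactive = meets neither criterion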;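 note: higher polarization means more probe DNA bound by delta FosB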
Starred values were filed as active, the others as inactive; ? = inconclusive; . = no result shown; ! = a repeat was not active. Hits are enriched below; roughly 2% of the tested compounds scored in any of these assays.

SMILES	CAL PDZ FP-1	C2C12 statin	CDK5 p35 inh	S100A4 inh HTS	CAL PDZ FP-2	dFosB act-1	dFosB act-2
O=C(O)c1ccc(N/N=C/c2cn(Cc3ccccc3F)c3ccccc23)cc1	-4	-25	1	-8	-1	-8	.
Cc1ccc(S(=O)(=O)N2CCC(C(=O)N[C@H](C(=O)NCc3ccco3)C(C)C)CC2)cc1	-2	-8	0	.	-3	18*	-7
COc1ccc(NC(=O)Cn2nnc(C(=O)NCc3ccc(C)cc3)c2N)cc1Cl	.	-4	2	2	0	7	.
Cc1ccc(-n2c(SCC(=O)NCc3ccco3)nc3sc(C)c(C)c3c2=O)cc1	-1	14	0	.	-1	31*	2
CCN(CC)S(=O)(=O)c1ccc(-c2nnc(SCC(=O)Nc3ccc(OC)cc3)o2)cc1	-3	5	-4	.	1	107*	1
COc1ccc(C2=NN(CCC(=O)NC3CCCCCC3)C(=O)CC2)cc1	-6	8	-1	-3	0	-5	.
CO[C@H]1CN(C)C(=O)c2cc(NS(C)(=O)=O)ccc2OC[C@@H](C)N(C(=O)C2CCCC2)C[C@H]1C	.	-12	.	29	.	.	.
COc1ccccc1-c1nnc(SCC(=O)O)n1-c1ccc(C)cc1	-4	.	-1	-4	-1	3	.
CC(=O)N1[C@@H]2Cn3c(ccc(-c4cccc(F)c4)c3=O)[C@H]1[C@@H](C(=O)NCCCN(C)C)[C@@H]2CO	.	.	.	8	.	.	.
COc1ccc(NC(=O)Nc2ccc3c(c2)C(=O)N([C@H](C)CO)C[C@H](C)[C@@H](CN(C)Cc2ccc(C(F)(F)F)cc2)OCCCC[C@H](C)O3)cc1	.	6	.	-29	.	.	.
COc1cccc(-c2nnc(NC(=O)c3cccs3)s2)c1	.	.	-1	-3	-2	34*	1
NC(=O)CC(NC(=O)c1ccccc1)c1ccc(NCCN2CCOCC2)c([N+](=O)[O-])c1 (stereo not given)	-1	-1	0	24	0	0	.
COc1ccc(NC(=O)Nc2ccc(N3CCOCC3)c3nonc23)c(OC)c1	.	.	-3	-4	1	26*	4
O=C(CNC(=O)c1n[nH]c2ccccc12)Nc1ccc(F)c(F)c1F	-3	9	0	-1	0	23*	3
C=CCNC(=S)N/N=C/c1cn(-c2ccccc2)nc1-c1ccc(OC)cc1	0	.	.	4	1	-4	.
CC(=O)c1ccc(NC(=O)c2ccc(NC(=O)c3ccco3)cc2)cc1	-5	-36	0	.	-2	93*	2
CCC(CC)C(=O)NCCc1ccc(OC)cc1	-5	.	1	.	-2	0	.
CSc1nc2ccc3nc(NC(=O)C4COc5ccccc5O4)sc3c2s1 (stereo not given)	6	-6	1	-3	-1	70*	-1
COc1ccc(-n2c(SCC(=O)N3CCN(c4ccccc4)CC3)nc3c(c2=O)SCC3)cc1	-7	11	4	-2	0	-2	.
Cc1ccc(S(=O)(=O)Nc2ccc3c(c2)CC(=O)N([C@@H](C)CO)C[C@H](C)[C@H](CN(C)Cc2ccc(-c4ccccc4)cc2)O3)cc1	.	16	.	21	.	.	.
COc1ccc(/C=C(/Sc2nnc(-c3ccc(Cl)cc3)o2)C(=O)O)cc1	1	.	2	-6	.	36*	5
COc1ccc2cc3cc(C(=O)NCC4CCCO4)oc3nc2c1 (stereo not given)	1	.	2	.	0	-23	.
COc1ccc(Cl)cc1NC(=O)NCc1ccc2c(c1)OCO2	-1	.	1	0	-2	62*	5
C[C@@H]1CN([C@@H](C)CO)C(=O)Cc2cc(NC(=O)C3CCCCC3)ccc2O[C@@H]1CN(C)Cc1ccc(C(F)(F)F)cc1	.	4	.	-8	.	.	.
COc1cc(OC)nc(NC(C)=O)n1	.	-4	1	.	-2	-2	.
SMILES	CAL PDZ FP-1	C2C12 statin	CDK5 p35 inh	S100A4 inh HTS	CAL PDZ FP-2	dFosB act-1	dFosB act-2
COCC#Cc1ccc([C@@H]2[C@H]3CN(C(=O)CN4CCOCC4)CC(=O)N3[C@H]2CO)cc1	.	.	.	0	.	.	.
Cc1ccccc1CNc1ccc(C(CC(N)=O)NC(=O)c2ccccc2)cc1[N+](=O)[O-] (stereo not given)	-1	-4	-1	1	1	28*	-1
O=C(NC1CCCCC1)N1CCN(c2nc(-c3ccccc3)cs2)CC1	59*	-17	0	-4	-8	-15	.
COc1ccc(-n2c(SCC(=O)Nc3cc(C)on3)nc3c([nH]c4ccccc43)c2=O)cc1	.	-3	-3	-1	-1	9	.
COc1ccc(C(=O)N2C(=O)c3ccc(N)cc3C2=O)cc1	-6	.	0	8	-1	49*	4
c1ccc(CC[C@@H]2CC[C@@H](CCc3ccccc3)N2)cc1	8	47	0	3	-1	-3	.
CCC(CC)C(=O)Nc1cccc(S(=O)(=O)c2cccc(NC(=O)C(CC)CC)c2)c1	4	-9	0	.	0	17*	3
COc1ccc(CCNC(=O)c2nnn(CC(=O)Nc3ccc(C)cc3C)c2N)cc1OC	-1	13	3	6	-1	53*	6
CC(C)CNC(=O)C1CC(=O)OC12CCCCC2 (stereo not given)	-7	-11	2	.	.	3	.
O=C(CSc1nnc(NC(=O)c2ccco2)s1)Nc1ccc(F)cc1	-3	5	-2	-2	0	19*	-5
Cc1ccc(C)c(NC(=O)c2ccccc2NS(=O)(=O)c2cc([N+](=O)[O-])ccc2C)c1	4	.	0	-3	-1	27*	6
O=C(CSc1nc(-c2ccccc2)c(-c2ccccc2)o1)N1CCCCC1	.	.	.	-2	.	.	.
C[C@H]1CN([C@@H](C)CO)C(=O)Cc2cc(N(C)C)ccc2O[C@H]1CN(C)Cc1ccc(C(F)(F)F)cc1	.	-88	.	0	.	.	.
CC(C)(C)c1ccc(C(=O)Nc2ccc3c(c2)C(=O)NC3=O)cc1	.	-12	3	-2	0	3	.
O=C(Nc1ccc(Br)cn1)c1cccc(-c2cc3ccccc3oc2=O)c1	-2	.	-2	-4	-1	34*	0
O=C(CCCCn1c(=O)c2ccccc2n(CC(=O)Nc2cccc(F)c2)c1=O)NCc1ccco1	0	20	-2	.	0	24*	-7
O=C(Nc1cccc(-c2cnc3ccccc3n2)c1)c1ccco1	-3	2	2	.	-7	-44	.
CC(C)(C)OC(=O)NCc1ccc(NC(=O)c2nc[nH]c2C(=O)NCCNC(=O)c2[nH]cnc2C(=O)Nc2ccc(CNC(=O)OC(C)(C)C)cc2)cc1	-5	-136	0	.	-1	40*	2
